Measurements: ChEMBL document CHEMBL4130635, “2,4-Diaminoquinazolines as Dual Toll-like Receptor (TLR) 7/8 Modulators for the Treatment of Hepatitis B Virus” (J Med Chem, 2018)
Activity calls are given as the source filed them. No cut-off for these calls is given here.

What was measured:
[1] = Stability in mouse hepatocytes assessed compound turnover at 1 uM after 60 mins; type: ADME, cell-based, Hepatocyte; conditions: read-out: Drug metabolism
[2] = Protein binding in mouse plasma fraction at 5 uM after 4.5 hrs LC-MS/MS-based rapid equilibrium dialysis method; type: ADME, cell-free; conditions: read-out: PPB (converted)
[3] = Tmax in Sprague-Dawley rat plasma at 10 mg/kg, po; type: ADME, organism-based
[4] = Hepatic extraction ratio in Sprague-Dawley rat hepatocytes; type: ADME, cell-based, Hepatocyte; conditions: in vivo, in the assay text read “in Sprague-Dawley rat” for “in Sprague-Dawley rat hepatocytes”, read-out: ERH
Summary of the method: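 Male Sprague-Dawley rats given 10 mg/kg po as a solution; compound measured in portal vein and systemic circulation to derive the hepatic extraction ratio.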

[5] = Cmax in C57BL/6J mouse liver at 30 mg/kg, po by LC-MS analysis; type: ADME, organism-based; design: dose 30 mg/kg, route oral
Summary of the method: (§1)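 Healthy C57BL/6 mice, groups of 15, given a single oral dose (0.3, 1, 3, 10 or 30 mg/kg) in 20% HP-β-CD. Blood drawn at 0.5 h. Three mice per group sacrificed at 0.5, 1, 2, 4 or 7 h, and compound in plasma and liver measured by LC−MS. Values rounded to whole numbers.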

[6] = Drug uptake in C57BL/6J mouse liver at 30 mg/kg, po by LC-MS analysis; type: ADME, organism-based; conditions: in vivo; summary of the method: as §1
Plasma [7] = experiment: Upregulation of IP-10 mRNA expression levels in C57BL/6J mouse plasma at 30 mg/kg, po by RT-qPCR analysis (reference value: 1); type: functional
Plasma [8] = experiment: Effect on cytokine profile in C57BL/6J mouse plasma assessed as IFNgamma levels at 1 mg/kg, po by multiplex assay; type: functional, organism-based
Summary of the method: (§2)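 Single oral gavage in 20% HP-β-CD to healthy C57BL/6 mice, groups of 15 at 0.3, 1, 3, 10 or 30 mg/kg. Three mice per group sacrificed at 0.5, 1, 2, 4 or 7 h. Plasma and liver cytokines by multiplex, maximum level reported, rounded to nearest multiple of 5.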

Plasma [9] = experiment: Effect on cytokine profile in C57BL/6J mouse plasma assessed as IFNgamma levels at 10 mg/kg, po by multiplex assay; type: functional; summary of the method: as §2
Liver [10] = experiment: Effect on cytokine profile in C57BL/6J mouse liver assessed as IFNgamma levels at 0.3 mg/kg, po by multiplex assay; type: functional, organism-based; summary of the method: as §2
Plasma [11] = experiment: Proinflammatory activity in C57BL/6J mouse plasma assessed as CXCL-1 levels at 10 mg/kg, po by multiplex assay (reference value: 230 pg/ml); type: functional
Liver [12] = experiment: Proinflammatory activity in C57BL/6J mouse liver assessed as CXCL-1 levels at 30 mg/kg, po by multiplex assay (reference value: 25 pg/g); type: functional
Liver [13] = experiment: Proinflammatory activity in C57BL/6J mouse liver assessed as IL-6 levels at 0.3 mg/kg, po by multiplex assay (reference value: 10 pg/g); type: functional, organism-based
Liver [14] = experiment: Proinflammatory activity in C57BL/6J mouse liver assessed as IL-6 levels at 30 mg/kg, po by multiplex assay (reference value: 10 pg/g); type: functional
Plasma [15] = experiment: Anti-inflammatory activity in C57BL/6J mouse plasma assessed as IL-10 levels at 0.3 mg/kg, po by multiplex assay (reference value: 120 pg/ml); type: functional; summary of the method: as §2
Plasma [16] = experiment: Anti-inflammatory activity in C57BL/6J mouse plasma assessed as IL-10 levels at 10 mg/kg, po by multiplex assay (reference value: 120 pg/ml); type: functional; summary of the method: as §2
[17] = Cmax in cynomolgus monkey plasma at 30 mg/kg, po by LC-MS analysis; type: ADME, organism-based, Macaca fascicularis; design: dose 30 mg/kg, route oral
Summary of the method: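 Healthy cynomolgus monkeys received oral doses of 1, 3, 9 and 30 mg/kg, with a 2-week wash-out between doses. Systemic compound concentrations by LC−MS at 0.25, 0.5, 1, 2, 4, 8 and 24 h postdose.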

[18] = AUC (0 to last) in cynomolgus monkey plasma at 1 mg/kg, po by LC-MS analysis; type: ADME, organism-based, Macaca fascicularis; design: dose 1 mg/kg, time 0 - last, route oral
Summary of the method: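 Healthy cynomolgus monkeys received single oral doses of 1, 3, 9 and 30 mg/kg, with a 2-week wash-out between doses. Systemic compound concentrations were measured by LC–MS at 0.25, 0.5, 1, 2, 4, 8 and 24 h postdose.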

Cynomolgus monkey [19] = experiment: Effect on cytokine profile in cynomolgus monkey plasma assessed as IL-12P70 levels at 9 mg/kg, po after 24 hrs by Luminex assay (reference value: 2.17 pg/ml); type: functional, Macaca fascicularis
Summary of the method: (§3)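 Healthy cynomolgus monkeys given single oral doses of 1, 3, 9 and 30 mg/kg, with a 2-week wash-out planned between doses. Systemic cytokine levels in plasma were sampled at 0.5, 1, 2, 4, 9 and 24 h postdose.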

Cynomolgus monkey [20] = experiment: Effect on cytokine profile in cynomolgus monkey plasma assessed as IL-12P70 levels at 30 mg/kg, po after 24 hrs by Luminex assay (reference value: 2.17 pg/ml); type: functional, Macaca fascicularis; summary of the method: as §3
Cynomolgus monkey [21] = experiment: Anti-inflammatory activity in cynomolgus monkey plasma assessed as IL-10 levels at 30 mg/kg, po after 24 hrs by Luminex assay (reference value: 195 pg/ml); type: functional, Macaca fascicularis
Cynomolgus monkey [22] = experiment: Induction of ISG response in cynomolgus monkey plasma assessed as upregulation of Isg15 mRNA expression at 9 mg/kg, po after 24 hrs by Fluidigm RT-qPCR analysis (reference value: 1); type: functional, Macaca fascicularis
Summary of the method: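 Cynomolgus monkeys, single oral doses of 1, 3, 9 and 30 mg/kg with a planned 2-week wash-out between doses. Systemic ISG (ISG15, Mx1, OAS1) mRNA was measured by Fluidigm RT-qPCR at 1, 2, 4, 8 and 24 h postdose.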

Cynomolgus monkey [23] = experiment: Upregulation of Tlr7 expression in cynomolgus monkey plasma at 9 mg/kg, po after 24 hrs by Fluidigm RT-qPCR analysis (reference value: 1.8); type: functional, Macaca fascicularis
Mus musculus = experiment: Toxicity in C57BL/6J mouse at 30 mg/kg, po after 1 to 2 hrs […]; type: organism-based; conditions: in vivo
[24] = molecular target: T1, TLR7 and TLR8 (Homo sapiens) (UniProt Q9NYK1+Q9NR97); experiment: Agonist activity at TLR7/8 in human PBMCs co-cultured with primary human hepatocytes infected with HBV genotype C for 12 days assessed as increase in CXCL10 levels up to 5 uM measured after 42 days
[25] = molecular target: T1, TLR7 and TLR8 (Homo sapiens); experiment: Agonist activity at TLR7/8 in human PBMCs co-cultured with primary human hepatocytes infected with HBV genotype C for 12 days assessed as increase in IFNgamma levels up to 5 uM measured after 42 days
[26] = molecular target: T1, TLR7 and TLR8 (Homo sapiens); experiment: Agonist activity at TLR7/8 in human PBMCs co-cultured with primary human hepatocytes infected with HBV genotype C for 12 days assessed as increase in MIP-1beta levels up to 5 uM measured after 42 days
[27] = molecular target: T1, TLR7 and TLR8 (Homo sapiens); experiment: Agonist activity at TLR7/8 in human PBMCs co-cultured with primary human hepatocytes infected with HBV genotype C for 12 days assessed as increase in GROalpha levels up to 5 uM measured after 42 days
[28] = Metabolic stability in human liver microsomes assessed as compound metabolized at 1 uM after 15 mins; type: ADME, microsome; conditions: read-out: Drug metabolism
Summary of the method: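 Mouse (M) or human (H) liver microsomes incubated with compound at 1 μM; percent metabolized after 15 min.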

Cytochrome P450 3A4 = Cytochrome P450 3A4 (Homo sapiens, UniProt P08684); experiment: Induction of CYP3A4 (unknown origin); type: ADME
Cytochrome P450 3A4, sequence (P08684 whole entry): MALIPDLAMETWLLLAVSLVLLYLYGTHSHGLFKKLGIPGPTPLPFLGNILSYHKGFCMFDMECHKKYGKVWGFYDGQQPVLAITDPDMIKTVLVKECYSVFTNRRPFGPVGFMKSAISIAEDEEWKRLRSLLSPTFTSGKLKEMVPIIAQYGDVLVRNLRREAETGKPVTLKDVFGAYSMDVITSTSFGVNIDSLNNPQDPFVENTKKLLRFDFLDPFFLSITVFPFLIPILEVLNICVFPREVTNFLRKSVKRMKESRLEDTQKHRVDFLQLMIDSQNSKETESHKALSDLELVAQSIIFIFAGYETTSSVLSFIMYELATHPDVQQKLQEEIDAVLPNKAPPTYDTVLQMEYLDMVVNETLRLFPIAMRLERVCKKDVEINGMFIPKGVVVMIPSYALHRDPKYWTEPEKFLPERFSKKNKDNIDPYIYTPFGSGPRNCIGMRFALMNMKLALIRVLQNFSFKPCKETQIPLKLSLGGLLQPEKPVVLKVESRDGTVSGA

With `CCC[C@@H](CCO)Nc1nc(N)nc2c(F)cccc12` the metabolised at 1 h, 1 µM [1] was 99%, the fraction unbound at 4.5 h, 5 µM [2] was 0.4 and the Tmax [3] was 30 min. The hepatic extraction ratio [4] was 0.74, the Cmax [5] was 7610 ng/g and the Drug uptake [6] was 462 ng/g. The “fold change (FC)” value (Plasma [7]) was 1100, the Activity (Plasma [8]) was “Below limit of detection” and the Activity (Plasma [9]) was 295 pg/mL. The Activity (Liver [10]) was “Below limit of detection”, the Activity (Plasma [11]) was over 10000 pg/mL and the Activity (Liver [12]) was over 83333 pg/g. The Activity (Liver [13]) was “Below limit of detection”, the Activity (Liver [14]) was 7555 pg/g and the Activity (Plasma [15]) was 345 pg/mL. For the same molecule, the Activity (Plasma [16]) was 29450 pg/mL, the Cmax [17] was 2070 ng/mL and the AUC(0-t) [18] was 75 ng·h/mL. The Activity (Cynomolgus monkey [19]) was 3.8 pg/mL, the Activity (Cynomolgus monkey [20]) was 10.1 pg/mL and the Activity (Cynomolgus monkey [21]) was 9135 pg/mL. For the same molecule, the “fold change (FC)” value (Cynomolgus monkey [22]) was 560, the “fold change (FC)” value (Cynomolgus monkey [23]) was 3.5 and the Activity (Mus musculus) was “Toxic”. The Activity [24] was “Active”, the Activity [25] was “Active” and the Activity [26] was “Active”. The Activity [27] was “Active”, the metabolised at 0.25 h, 1 µM [28] was 43% and the Activity (Cytochrome P450 3A4) was “Not Active”.
